Screening results: PubChem BioAssay, several laboratories
APP 5UTR inh – APP translation inhibition; SH-SY5Y APP 5'UTR-luciferase reporter, luminescence; inhibition, % at 2 µM; 190,000 tested, 0.82% active; AID 1285;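 active = inhibition above a set limit, derived from the sample mean plus 3 SD, cut at about 45% in these data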
Ba/F3 V617F tox – lowers viability of Ba/F3 cells expressing EpoR and JAK2V617F; inhibition, % at 5.6 µM; 220,000 tested, 1.1% active; ATP luminescence;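 active = inhibition above the campaign mean plus 3 SD over all tested compounds, cut at about 24% in these data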;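 also: cytokine-independent growth of Ba/F3 cells driven by EpoR plus mutant JAK2; 0% = DMSO-treated cells and 100% = JAK inhibitor I control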
MT stabilizer – stabilizes microtubules in HeLa cells | HeLa tubulin immunostaining HCS, 24 h; share of cells brighter than vehicle mean+2SD | % tubulin-high responders, % at 10 µM | 200,000 tested, 0.83% active;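 active = plate Z-score above 3 for both tubulin-high and condensed-nucleus cell shares, with cell loss under 80%, at 10 µM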;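 also: anti alpha tubulin signal scored within the nucleus-defined area of each cell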
IEC-6 tox – counter-screen for KLF5 inhibitors: cytotoxicity in IEC-6 cells; IEC-6 cytotoxicity, luminescence viability; 290,000 tested, 0.78% active; inhibition, % at 5 µM; in the data active = inhibition above about 22%;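 also: 0% = plate median of test compound wells and 100% = cytotoxic reference compound wells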
BaF3 tox – counter-screen for JAK2V617F inhibitors: parental Ba/F3 viability inhibitors; inhibition, % at 5.6 µM; 220,000 tested, 1.1% active; CellTiter-Glo ATP luminescence;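 active = inhibition above a per-campaign cutoff, the mean inhibition of all tested compounds plus 3 SD, cut at about 27% in these data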;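 also: 0% = DMSO wells and 100% = JAK Inhibitor I control wells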
b-catenin transl – beta-catenin nuclear translocation modulation; nuclear translocation activity, % at 5 µM; 190,000 tested, 0.3% active; HeLa beta-catenin nuclear translocation, immunofluorescence imaging;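 active = nuclear translocation activity above 50% at 5 µM, with a well cell count of 50 or more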;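 also: per-cell ratio of nuclear to cytoplasmic median beta-catenin stain intensity; plate controls were DMSO negative control for no effect and GSK-3 inhibitor IX positive control for full effect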
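assay system = human HeLa cells, endogenous beta-catenin | times = compound treatment 24 h, 37°C, 5% CO2 | detection = Anti-beta-catenin immunofluorescence on PFA-fixed, Triton-permeabilized cells, DAPI nuclei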
BaF3 parental 2 – parental Ba/F3 viability inhibition for JAK2V617F counter-screen; CellTiter-Glo luminescence; cells kept alive by added IL-3; inhibition, % at 5.6 µM; AID 1520; 580 tested, 31% active; shares compounds with Ba/F3 V617F tox;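 active = cell growth inhibition above the hit limit set in the earlier mutant JAK2 cell screen, cut at about 27% in these data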;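 also: plate controls were DMSO-treated cells for no effect and JAK Inhibitor I control wells for full effect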
JAK2V617F conf – Ba/F3 EpoR-JAK2V617F viability loss, confirmation. inhibition, % at 5.6 µM. CellTiter-Glo luminescence. AID 1521. 580 tested, 66% active. shares compounds with Ba/F3 V617F tox;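 active = mean inhibition above the hit cutoff derived in the earlier primary screen, cut at about 25% in these data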;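 also: 0% = DMSO-treated cells and 100% = JAK inhibitor I control wells; higher means lower luminescence from reduced cell ATP and viability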
The depositor's hits bear a star; . = not tested or not shown. In the library only some 2.2% were active in any assay of this set; here they are far more common.

SMILES	APP 5UTR inh	Ba/F3 V617F tox	MT stabilizer	IEC-6 tox	BaF3 tox	b-catenin transl	BaF3 parental 2	JAK2V617F conf
CCCc1ccc(C(=O)NNc2ccc(F)cc2)cc1	.	93*	.	-1	1	5	5	5
CCOc1ccc(S(=O)(=O)NCc2ccc3c(c2)OCO3)cc1	.	.	.	-2	.	.	.	.
COc1ccc([N+](=O)[O-])c(S(=O)(=O)c2ccc(Cl)cc2)n1	.	43*	.	3	-7	1	2	70*
COc1cccc(C(=O)NCC(=O)NCc2cc(=O)n(C)c(=O)n2C)c1	.	.	.	3	.	.	.	.
O=C(C[n+]1ccccc1)c1ccc(-c2ccccc2)cc1	-10	0	2	-6	2	1	.	.
CCOC(=O)Cc1csc(NC(=O)NC2(C(F)(F)F)Oc3ccc(Cl)cc3O2)n1 (stereo not given)	31	30*	3	1	18	.	2	44*
COc1ccc(NC(=O)c2ccccc2-c2ccccc2C(=O)O)cc1	.	.	.	-13	.	.	.	.
CCCn1c(SCC(=O)NC2CCCc3ccccc32)n[nH]c1=O (stereo not given)	-2	57*	4	1	8	-4	-2	-3
CCCCCCN(C(=O)CCl)c1ccccc1	.	49*	.	-6	0	2	1	63*
COC(=O)C1=C(C)N(Cc2ccc(C)cc2)C(=O)/C1=C\c1ccc(O)c(OC)c1	5	0	2	2	3	2	.	.
Cc1noc(NC(=O)c2ccc(Cl)c(Cl)c2)c1Cl	-1	29*	3	6	4	0	-2	47*
O=C(NNC(=S)Nc1ccc(Cl)c(Cl)c1)c1ccccn1	31	32*	7	6	4	5	51*	47*
Cc1cccc(NC(=O)c2cnn3ccccc23)c1C	.	28*	.	2	10	3	5	25*
Fc1ccc(CSc2ncnc3sc4c(c23)CCCC4)cc1	-3	99*	2	-4	2	0	-3	0
O=C1N(c2ccccc2)C[C@@H]2C[C@@H](c3cccs3)N3CCC[C@@]123	7	-3	3	5	-2	1	.	.
CC(C)(C)c1cc(C(=O)N/N=C/c2ccc(F)cc2)n(-c2ccccc2)n1	4	2	4	9	3	0	.	.
CC(=O)c1ccc(NS(=O)(=O)c2cc(-c3cnc(C4CC4)o3)ccc2C)cc1	.	.	.	11	.	.	.	.
Cc1cc(F)ccc1NCc1ccncc1	-10	50*	3	-5	1	1	-4	-4
COc1ccc(C(=O)C(CCCCC(CN(C)C)C(=O)c2ccc(OC)cc2)CN(C)C)cc1 (stereo not given)	-21	2	2	5	8	-1	.	.
O=C(c1cc([N+](=O)[O-])ccc1N1CCOCC1)N1CCCCC1	-7	4	2	8	12	-5	.	.
c1ccc(C(c2ccccc2)c2ccn[nH]2)cc1	.	.	.	-1	.	.	.	.
COC(=O)c1cc(C(=O)N2CCN(c3ncccn3)CC2)cc([N+](=O)[O-])c1	.	.	.	-5	.	.	.	.
COc1ccc(S(=O)(=O)Nc2ccc(C(N)=O)cc2)cc1C(=O)N1CCCCCC1	.	.	.	-5	.	.	.	.
COc1cc2c(cc1OC)-c1cc(N3CCCc4ccccc43)nc(=O)n1CC2	12	30*	4	-2	15	-3	15	61*
CCOc1ccc(Nc2nc(N)nc(CCl)n2)cc1	.	99*	.	100*	10	2	17	99*
COc1cc(/C=N/N=C(N)N)ccc1OCc1ccc(Cl)cc1	-180	35*	67*	22*	25	2	35*	45*
